# Assay results pooled from the literature.
# Each line is one published result; the experiments were not run side by side.
# FGFR3: Fibroblast growth factor receptor 3 (FGFR3, Homo sapiens, UniProt P22607)
Structure (SMILES),target,assay,setting,measurement,result
COc1cc(Nc2ncc(F)c(Nc3ccc4c(n3)NC(=O)C(C)(C)O4)n2)cc(OC)c1OC,FGFR3,"binding, competition with immobilised ligand",10 µM,inhibition,99%
Cn1cncc1[C@@](O)(COc1ccc(C#N)cc1-c1ccc(OC(F)(F)F)cc1)c1ccc(C#N)cc1,FGFR3,"cell-free assay, competition with immobilised ligand",1 µM,remaining binding,100%
Cc1nn(C)cc1-c1nc2c(N3CCN(Cc4ccc(Cl)cc4)CC3)c(Cl)cnc2[nH]1,"Fibroblast growth factor receptor 3 (FGFR3, Homo sapiens, UniProt P22607, G697C)","binding, competition with immobilised ligand",1 µM,remaining binding,69%
Nc1ncc(-c2nc(N3CCOCC3)nc(N3CCOCC3)n2)c(C(F)F)n1,FGFR3,"cell-free assay, competition with immobilised ligand",10 µM,remaining binding,88%
COc1ncccc1-c1cnn2ccc(N3CCN(C(=O)OC(C)C)CC3)nc12,FGFR3,"binding, competition with immobilised ligand",1 µM,remaining binding,86%
CC(C)(C)c1cc(C=C(C#N)C#N)cc(Br)c1O,FGFR3,"enzyme activity, inhibitor",0.5 µM,remaining activity,92.8%
Cn1cc(-c2cc(F)cc(N3CCn4c(cc5c4CCCC5)C3=O)c2CO)cc(Nc2ccc(N3CCN(C4COC4)CC3)cn2)c1=O,FGFR3,"enzyme activity, inhibitor",0.1 µM,inhibition,19%
C#Cc1n[nH]c2c(-c3cn(C(C)c4ccccn4)c(=O)[nH]c3=O)cc(F)cc12 (stereo not drawn),FGFR3,"enzyme activity, inhibitor",1 µM,inhibition,9.3%
O=c1[nH]c2ccccc2n1C1CCN(Cc2ccc(-c3[nH]c4cc5ncnc5cc4nc3-c3ccccc3)cc2)CC1,FGFR3,cell-free assay,0.5 µM,remaining signal,101%
